Measurements: ChEMBL document CHEMBL1154352, “Toll-like receptor 7 selective synthetic oligoribonucleotide agonists: synthesis and structure-activity relationship studies” (J Med Chem, 2009)
Calls of active or inactive are those of the source. No cut-off for these calls is given here.

Experiments:
[1] = biological target: Toll-like receptor 3 (Homo sapiens) (UniProt O15455); assay: Activation of human TLR3 expressed in HEK293 assessed as induction of NF-kappaB activity reporter gene assay; format: cell-based
PBMC [2] = assay: Immunomodulatory activity in human PBMC assessed as induction of IL6 at 50 ug/ml after 24 hrs; format: functional, cell-based
Summary of the method: (§1)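 Human PBMCs plated at 5 × 10^6 cells/mL; compounds dissolved in PBS added at various concentrations, 37 °C for 24 h. Supernatant cytokines/chemokines quantified with human Luminex multiplex kit.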

PBMC [3] = assay: Immunomodulatory activity in human PBMC assessed as induction of IP10 at 50 ug/ml after 24 hrs; format: functional, cell-based; summary of the method: as §1
Homo sapiens [4] = species: Homo sapiens; assay: Ratio of human TLR7 activity to human TLR8 activity
Summary of the method: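 TLR7/TLR8 ratio computed from fold NF-κB (SEAP reporter) activation in HEK293 cells stably expressing human TLR7 versus TLR8, compounds at 50 μg/mL, 18 h exposure; representative of three independent experiments.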

Homo sapiens [5] = species: Homo sapiens; assay: Immunostimulatory activity in human pDC assessed as induction of IL6 at 100 ug/ml after 24 hrs; format: functional
Summary of the method: (§2)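 Human pDCs plated at 1 × 10^6 cells/mL; compounds in PBS added, 37 °C for 24 h; supernatant cytokines/chemokines by human Luminex multiplex kit.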

PBMC [6] = assay: Immunomodulatory activity in human PBMC assessed as induction of IFN-alpha at 100 ug/ml after 24 hrs
PBMC [7] = assay: Immunomodulatory activity in human PBMC assessed as induction of MIP1beta at 50 ug/ml after 24 hrs; format: functional, cell-based; summary of the method: as §1
Homo sapiens [8] = species: Homo sapiens; assay: Immunostimulatory activity in human mDC assessed as induction of IFNalpha at 100 ug/ml after 24 hrs; format: functional
Summary of the method: (§3)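 Human mDCs isolated from PBMCs by CD19+ B-cell depletion then BDCA1 positive selection; plated at 1 × 10^6 cells/mL, compounds in PBS, 37 °C for 24 h; supernatant cytokines by human Luminex multiplex. Representative of four independent experiments.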

Homo sapiens [9] = species: Homo sapiens; assay: Immunostimulatory activity in human mDC assessed as induction of TNFalpha at 100 ug/ml after 24 hrs; format: functional; summary of the method: as §3
PBMC [10] = assay: Immunomodulatory activity in human PBMC assessed as induction of TNFalpha at 50 ug/ml after 24 hrs; format: functional, cell-based; summary of the method: as §1
PBMC [11] = assay: Immunomodulatory activity in human PBMC assessed as induction of MIP1alpha at 50 ug/ml after 24 hrs; format: functional, cell-based; summary of the method: as §1
Homo sapiens [12] = species: Homo sapiens; assay: Immunostimulatory activity in human mDC assessed as induction of IL12 at 100 ug/ml after 24 hrs; format: functional; summary of the method: as §3
Homo sapiens [13] = species: Homo sapiens; assay: Immunostimulatory activity in human pDC assessed as induction of IFNalpha at 100 ug/ml after 24 hrs; format: functional; summary of the method: as §2
[14] = biological target: T1, Toll-like receptor 8 (Homo sapiens) (UniProt Q9NR97); assay: Activation of human TLR8 expressed in HEK293XL assessed as fold induction of NF-kappaB activity at 50 ug/ml after 18 hrs by reporter gene assay relative to control
T1 sequence (whole entry): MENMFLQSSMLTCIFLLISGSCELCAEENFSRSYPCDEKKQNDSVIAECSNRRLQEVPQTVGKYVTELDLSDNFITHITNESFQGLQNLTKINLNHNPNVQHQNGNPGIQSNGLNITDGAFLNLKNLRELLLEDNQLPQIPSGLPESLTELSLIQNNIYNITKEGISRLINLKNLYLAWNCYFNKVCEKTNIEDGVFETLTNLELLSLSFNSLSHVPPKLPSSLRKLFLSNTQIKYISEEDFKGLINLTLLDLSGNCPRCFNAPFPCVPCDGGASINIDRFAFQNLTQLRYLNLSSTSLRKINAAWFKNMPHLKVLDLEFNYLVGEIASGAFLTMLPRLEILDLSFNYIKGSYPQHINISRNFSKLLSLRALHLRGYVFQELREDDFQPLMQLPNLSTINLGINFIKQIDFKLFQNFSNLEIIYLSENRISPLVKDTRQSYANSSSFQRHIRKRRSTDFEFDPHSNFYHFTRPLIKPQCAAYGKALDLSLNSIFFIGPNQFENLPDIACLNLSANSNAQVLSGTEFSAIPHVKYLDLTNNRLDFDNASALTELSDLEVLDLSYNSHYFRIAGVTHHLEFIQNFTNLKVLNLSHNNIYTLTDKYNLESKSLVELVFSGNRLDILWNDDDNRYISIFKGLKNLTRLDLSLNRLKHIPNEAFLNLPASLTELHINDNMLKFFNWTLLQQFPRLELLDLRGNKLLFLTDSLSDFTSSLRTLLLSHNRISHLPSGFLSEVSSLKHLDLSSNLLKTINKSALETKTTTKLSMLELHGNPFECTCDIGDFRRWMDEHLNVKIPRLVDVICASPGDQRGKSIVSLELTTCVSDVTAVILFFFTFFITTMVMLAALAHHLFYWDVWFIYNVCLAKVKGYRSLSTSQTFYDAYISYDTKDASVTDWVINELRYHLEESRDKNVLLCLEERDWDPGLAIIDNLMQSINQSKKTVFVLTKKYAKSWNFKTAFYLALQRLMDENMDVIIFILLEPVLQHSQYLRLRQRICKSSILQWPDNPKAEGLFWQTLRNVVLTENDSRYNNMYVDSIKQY
Summary of the method: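 HEK293 cells stably expressing human TLR7 or TLR8, transiently transfected with SEAP reporter plasmid; medium replaced, SIMRA compounds added, 18 h incubation. Supernatant SEAP measured by QuantiBlue; expressed as fold increase in NF-κB activity over PBS control. Tabulated data at 50 μg/mL, representative of three independent experiments.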

Mus musculus = assay: Immunomodulatory activity in C57BL/6 mouse assessed as induction of IL12 release at 25 mg/kg, sc after 2 hrs by ELISA; format: functional, organism-based; set-up: dose 25 mg/kg
Summary of the method: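 Female C57BL/6 wild-type mice, 5–8 weeks old, n=3; compounds given subcutaneously at 10 or 25 mg/kg. Retro-orbital blood at 2 h; serum cytokines by mouse Luminex multiplex or IL-12 ELISA.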

PBMC [15] = assay: Immunomodulatory activity in human PBMC assessed as induction of IFNalpha at 50 ug/ml after 24 hrs; format: functional, cell-based; summary of the method: as §1
[16] = Metabolic stability in human serum assessed as full length product remaining after 10 mins by HPLC; format: ADME, cell-free; details: read-out: Stability
Summary of the method: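 About 0.5 A260 units compound in 1% human serum in PBS, 37 °C; aliquot taken at 10 min, analysed by anion-exchange HPLC for percent intact full-length product.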

PBMC [17] = assay: Immunomodulatory activity in human PBMC assessed as induction of MCP1 at 50 ug/ml after 24 hrs; format: functional, cell-based; summary of the method: as §1
Homo sapiens [18] = species: Homo sapiens; assay: Immunostimulatory activity in human mDC assessed as induction of IL6 at 100 ug/ml after 24 hrs; format: functional; summary of the method: as §3
PBMC [19] = assay: Immunomodulatory activity in human PBMC assessed as induction of IL12 at 50 ug/ml after 24 hrs; format: functional, cell-based; summary of the method: as §1
Homo sapiens [20] = species: Homo sapiens; assay: Immunostimulatory activity in human mDC assessed as induction of IP10 at 100 ug/ml after 24 hrs; format: functional; summary of the method: as §3
PBMC [21] = assay: Immunomodulatory activity in human PBMC assessed as induction of IL1-beta at 50 ug/ml after 24 hrs; format: functional, cell-based; summary of the method: as §1

Toll-like receptor 3 (Homo sapiens), sequence (O15455 whole entry): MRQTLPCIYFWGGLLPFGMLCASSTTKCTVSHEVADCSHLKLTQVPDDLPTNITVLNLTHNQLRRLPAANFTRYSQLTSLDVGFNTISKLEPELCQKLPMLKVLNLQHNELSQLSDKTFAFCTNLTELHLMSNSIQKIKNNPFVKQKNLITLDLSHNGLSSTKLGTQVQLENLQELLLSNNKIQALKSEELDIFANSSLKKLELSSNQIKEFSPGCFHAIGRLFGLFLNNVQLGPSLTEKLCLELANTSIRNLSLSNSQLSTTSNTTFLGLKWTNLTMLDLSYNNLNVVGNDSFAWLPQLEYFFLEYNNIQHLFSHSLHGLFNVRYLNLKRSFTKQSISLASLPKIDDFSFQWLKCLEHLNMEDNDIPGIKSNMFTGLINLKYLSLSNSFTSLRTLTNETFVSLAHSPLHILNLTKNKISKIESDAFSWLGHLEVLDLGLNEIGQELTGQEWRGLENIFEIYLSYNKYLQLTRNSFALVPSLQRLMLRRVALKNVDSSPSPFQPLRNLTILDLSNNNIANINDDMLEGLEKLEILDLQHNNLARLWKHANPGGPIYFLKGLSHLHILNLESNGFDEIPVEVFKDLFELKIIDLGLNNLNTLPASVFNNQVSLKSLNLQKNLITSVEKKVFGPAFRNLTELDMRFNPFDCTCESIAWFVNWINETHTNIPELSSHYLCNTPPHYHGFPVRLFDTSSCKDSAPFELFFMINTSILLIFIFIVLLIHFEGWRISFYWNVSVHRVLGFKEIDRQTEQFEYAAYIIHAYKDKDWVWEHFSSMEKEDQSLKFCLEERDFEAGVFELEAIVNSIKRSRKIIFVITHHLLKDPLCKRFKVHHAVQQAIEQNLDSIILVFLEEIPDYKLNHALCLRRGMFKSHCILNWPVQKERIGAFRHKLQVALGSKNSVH

SMILES	Activity [1]	Activity (PBMC [2]) [pg/mL]	Activity (PBMC [3]) [pg/mL]	Ratio (Homo sapiens [4])	Activity (Homo sapiens [5])	IFN-alpha (PBMC [6]) [pg/mL]	Activity (PBMC [7]) [pg/mL]	Activity (Homo sapiens [8])	Activity (Homo sapiens [9])	Activity (PBMC [10]) [pg/mL]	Activity (PBMC [11]) [pg/mL]	Activity (Homo sapiens [12])	Activity (Homo sapiens [13])	fold change (FC) [14]	Activity (Mus musculus)	Activity (PBMC [15]) [pg/mL]	Activity (PBMC [17]) [pg/mL]	Activity (Homo sapiens [18])	Activity (PBMC [19]) [pg/mL]	Activity (Homo sapiens [20])	further results
Nc1ccn([C@@H]2O[C@H](COP(=O)(S)O[C@H]3[C@@H](O)[C@H](n4cnc5c(N)ncnc54)O[C@@H]3COP(=O)(S)O[C@H]3[C@@H](O)[C@H](n4ccc5c(=O)[nH]c(N)nc54)O[C@@H]3COP(=O)(S)O[C@H]3[C@@H](O)[C@H](n4ccc(=O)[nH]c4=O)O[C@@H]3COP(=O)(S)O[C@H]3[C@@H](O)[C@H](n4ccc5c(=O)[nH]c(N)nc54)O[C@@H]3COP(=O)(S)O[C@H]3[C@@H](O)[C@H](n4cnc5c(N)ncnc54)O[C@@H]3COP(=O)(S)O[C@H]3[C@@H](O)[C@H](n4cnc5c(N)ncnc54)O[C@@H]3CO)[C@@H](OP(=O)(S)OC[C@H]3O[C@@H](n4ccc5c(=O)[nH]c(N)nc54)[C@H](O)[C@@H]3OP(=O)(S)OC[C@H]3O[C@@H](n4cnc5c(N)ncnc54)[C@H](O)[C@@H]3OP(=O)(S)OC[C@H]3O[C@@H](n4ccc(=O)[nH]c4=O)[C@H](O)[C@@H]3OP(=O)(S)OC[C@H]3O[C@@H](n4ccc(=O)[nH]c4=O)[C@H](O)[C@@H]3OP(=O)(S)OCC(O)COP(=O)(S)O[C@H]3[C@@H](O)[C@H](n4ccc(=O)[nH]c4=O)O[C@@H]3COP(=O)(S)O[C@H]3[C@@H](O)[C@H](n4ccc(=O)[nH]c4=O)O[C@@H]3COP(=O)(S)O[C@H]3[C@@H](O)[C@H](n4cnc5c(N)ncnc54)O[C@@H]3COP(=O)(S)O[C@H]3[C@@H](O)[C@H](n4ccc5c(=O)[nH]c(N)nc54)O[C@@H]3COP(=O)(S)O[C@H]3[C@@H](O)[C@H](n4ccc(N)nc4=O)O[C@@H]3COP(=O)(S)O[C@H]3[C@@H](O)[C@H](n4cnc5c(N)ncnc54)O[C@@H]3COP(=O)(S)O[C@H]3[C@@H](O)[C@H](n4ccc5c(=O)[nH]c(N)nc54)O[C@@H]3COP(=O)(S)O[C@H]3[C@@H](O)[C@H](n4ccc(=O)[nH]c4=O)O[C@@H]3COP(=O)(S)O[C@H]3[C@@H](O)[C@H](n4ccc5c(=O)[nH]c(N)nc54)O[C@@H]3COP(=O)(S)O[C@H]3[C@@H](O)[C@H](n4cnc5c(N)ncnc54)O[C@@H]3COP(=O)(S)O[C@H]3[C@@H](O)[C@H](n4cnc5c(N)ncnc54)O[C@@H]3CO)[C@H]2O)c(=O)n1 (stereo partly drawn)	inactive	1900	55	21.9	Active	254	6680	Active	Active	18	3090	Active	Active	0.8	Active	121	46700	Active	174	Active	remaining at 10 min [16]: 90%; Activity (PBMC [21]): 123 pg/mL
Nc1ccn([C@@H]2O[C@H](COP(O)(=S)O[C@H]3[C@@H](O)[C@H](n4ccc(=O)[nH]c4=O)O[C@@H]3COP(O)(=S)O[C@H]3[C@@H](O)[C@H](n4ccc(=O)[nH]c4=O)O[C@@H]3COP(O)(=S)O[C@H]3[C@@H](O)[C@H](n4ccc(N)nc4=O)O[C@@H]3COP(O)(=S)O[C@H]3[C@@H](O)[C@H](n4ccc5c(=O)[nH]c(N)nc54)O[C@@H]3COP(O)(=S)O[C@H]3[C@@H](O)[C@H](n4ccc(=O)[nH]c4=O)O[C@@H]3COP(O)(=S)O[C@H]3[C@@H](O)[C@H](n4ccc(N)nc4=O)O[C@@H]3COP(O)(=S)O[C@H]3[C@@H](O)[C@H](n4ccc5c(=O)[nH]c(N)nc54)O[C@@H]3COP(O)(=S)O[C@H]3[C@@H](O)[C@H](n4ccc(=O)[nH]c4=O)O[C@@H]3CO)[C@@H](OP(O)(=S)OC[C@H]3O[C@@H](n4ccc(=O)[nH]c4=O)[C@H](O)[C@@H]3OP(O)(=S)OC[C@H]3O[C@@H](n4ccc5c(=O)[nH]c(N)nc54)[C@H](O)[C@@H]3OP(O)(=S)OCC(O)COP(O)(=S)O[C@H]3[C@@H](O)[C@H](n4ccc5c(=O)[nH]c(N)nc54)O[C@@H]3COP(O)(=S)O[C@H]3[C@@H](O)[C@H](n4ccc(=O)[nH]c4=O)O[C@@H]3COP(O)(=S)O[C@H]3[C@@H](O)[C@H](n4ccc(N)nc4=O)O[C@@H]3COP(O)(=S)O[C@H]3[C@@H](O)[C@H](n4ccc(=O)[nH]c4=O)O[C@@H]3COP(O)(=S)O[C@H]3[C@@H](O)[C@H](n4ccc(=O)[nH]c4=O)O[C@@H]3COP(O)(=S)O[C@H]3[C@@H](O)[C@H](n4ccc(N)nc4=O)O[C@@H]3COP(O)(=S)O[C@H]3[C@@H](O)[C@H](n4ccc5c(=O)[nH]c(N)nc54)O[C@@H]3COP(O)(=S)O[C@H]3[C@@H](O)[C@H](n4ccc(=O)[nH]c4=O)O[C@@H]3COP(O)(=S)O[C@H]3[C@@H](O)[C@H](n4ccc(N)nc4=O)O[C@@H]3COP(O)(=S)O[C@H]3[C@@H](O)[C@H](n4ccc5c(=O)[nH]c(N)nc54)O[C@@H]3COP(O)(=S)O[C@H]3[C@@H](O)[C@H](n4ccc(=O)[nH]c4=O)O[C@@H]3CO)[C@H]2O)c(=O)n1 (stereo partly drawn)	inactive	5580	167	3.4	Active	385	27600	Active	Active	688	15500	Active	Active	4.7	Active	373	47400	Active	671	Active	Activity (PBMC [21]): 688 pg/mL
